Assay results reported in ChEMBL document CHEMBL2086248, “Synthesis of some novel 1-(2-naphthyl)-2-(imidazol-1-yl)ethanone oxime ester derivatives and evaluation of their anticonvulsant activity” (Eur J Med Chem, 2012).
The source made the active and inactive calls.

Experiments:
Mus musculus [1] = experiment: Neurotoxicity in mouse assessed as motor impairment at 100 mg/kg, ip after 4 hrs by rotarod test; assay type: toxicity, organism-based; parameters: dose 100 mg/kg, route intraperitoneal; settings: in vivo
Summary of the method: (§1)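 Swiss albino mice (20-24 g) were dosed ip with a suspension in 30% aqueous PEG 400 and tested 0.5 h or 4 h later. They were placed on a knurled wooden rod 1 inch in diameter, rotating at 6 rpm. Toxicity meant failure to stay on the rod for at least 1 min in each of three trials. Scored as number toxic/number tested (4 mice at 0.5 h, 2 at 4 h).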

Mus musculus [2] = experiment: Anticonvulsant activity in mouse assessed as protection against maximal electroshock-induced seizures at 300 mg/kg, ip after 0.5 hrs; assay type: functional, organism-based; parameters: dose 300 mg/kg
Summary of the method: (§2)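 Swiss albino mice (20-24 g) received an ip suspension in 30% aqueous PEG 400 and were tested 0.5 h and 4 h after dosing. Shock was delivered through corneal electrodes from a constant current unit, with 0.9% saline dropped into the eyes first. Protection meant abolition of the hind limb tonic extension. Scored as number protected/number tested, one mouse per dose and time.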

Mus musculus [3] = experiment: Neurotoxicity in mouse assessed as motor impairment at 30 mg/kg, ip after 0.5 hrs by rotarod test; assay type: toxicity, organism-based; parameters: dose 30 mg/kg, route intraperitoneal; settings: in vivo; summary of the method: as §1
Mus musculus [4] = experiment: Anticonvulsant activity in mouse assessed as protection against maximal electroshock-induced seizures at 300 mg/kg, ip after 4 hrs; assay type: functional, organism-based; parameters: dose 300 mg/kg; summary of the method: as §2
Mus musculus [5] = experiment: Anticonvulsant activity in mouse assessed as protection against subcutaneous pentylenetetrazole-induced seizures at 30 mg/kg, ip after 0.5 hrs; assay type: functional, organism-based; parameters: dose 30 mg/kg
Summary of the method: (§3)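 Swiss albino mice (20-24 g) were dosed ip with a suspension in 30% aqueous PEG 400 and challenged 0.5 h or 4 h later. Protection meant no threshold seizure (clonic spasms lasting at least 5 s). Scored as number protected/number tested, one mouse per dose and time.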

Mus musculus [6] = experiment: Anticonvulsant activity in mouse assessed as protection against maximal electroshock-induced seizures at 100 mg/kg, ip after 0.5 hrs; assay type: functional, organism-based; parameters: dose 100 mg/kg; summary of the method: as §2
Mus musculus [7] = experiment: Neurotoxicity in mouse assessed as motor impairment at 100 mg/kg, ip after 0.5 hrs by rotarod test; assay type: toxicity, organism-based; parameters: dose 100 mg/kg, route intraperitoneal; settings: in vivo; summary of the method: as §1
Mus musculus [8] = experiment: Anticonvulsant activity in mouse assessed as protection against maximal electroshock-induced seizures at 30 mg/kg, ip after 0.5 hrs; assay type: functional, organism-based; parameters: dose 30 mg/kg; summary of the method: as §2
Mus musculus [9] = experiment: Anticonvulsant activity in mouse assessed as protection against maximal electroshock-induced seizures at 30 mg/kg, ip after 4 hrs; assay type: functional, organism-based; parameters: dose 30 mg/kg; summary of the method: as §2
Mus musculus [10] = experiment: Neurotoxicity in mouse assessed as motor impairment at 300 mg/kg, ip after 4 hrs by rotarod test; assay type: toxicity, organism-based; parameters: dose 300 mg/kg, route intraperitoneal; settings: in vivo; summary of the method: as §1
Mus musculus [11] = experiment: Neurotoxicity in mouse assessed as motor impairment at 300 mg/kg, ip after 0.5 hrs by rotarod test; assay type: toxicity, organism-based; parameters: dose 300 mg/kg, route intraperitoneal; settings: in vivo; summary of the method: as §1
Mus musculus [12] = experiment: Anticonvulsant activity in mouse assessed as protection against subcutaneous pentylenetetrazole-induced seizures at 100 mg/kg, ip after 4 hrs; assay type: functional, organism-based; parameters: dose 100 mg/kg; summary of the method: as §3
Mus musculus [13] = experiment: Anticonvulsant activity in mouse assessed as protection against maximal electroshock-induced seizures at 100 mg/kg, ip after 4 hrs; assay type: functional, organism-based; parameters: dose 100 mg/kg; summary of the method: as §2
Mus musculus [14] = experiment: Anticonvulsant activity in mouse assessed as protection against subcutaneous pentylenetetrazole-induced seizures at 300 mg/kg, ip after 0.5 hrs; assay type: functional, organism-based; parameters: dose 300 mg/kg; summary of the method: as §3
Mus musculus [15] = experiment: Anticonvulsant activity in mouse assessed as protection against subcutaneous pentylenetetrazole-induced seizures at 30 mg/kg, ip after 4 hrs; assay type: functional, organism-based; parameters: dose 30 mg/kg; summary of the method: as §3
Mus musculus [16] = experiment: Anticonvulsant activity in mouse assessed as protection against subcutaneous pentylenetetrazole-induced seizures at 100 mg/kg, ip after 0.5 hrs; assay type: functional, organism-based; parameters: dose 100 mg/kg; summary of the method: as §3
Mus musculus [17] = experiment: Neurotoxicity in mouse assessed as motor impairment at 30 mg/kg, ip after 4 hrs by rotarod test; assay type: toxicity, organism-based; parameters: dose 30 mg/kg, route intraperitoneal; settings: in vivo; summary of the method: as §1
Mus musculus [18] = experiment: Anticonvulsant activity in mouse assessed as protection against subcutaneous pentylenetetrazole-induced seizures at 300 mg/kg, ip after 4 hrs; assay type: functional, organism-based; parameters: dose 300 mg/kg; summary of the method: as §3

Structure (SMILES) | Activity (Mus musculus [1]) | Activity (Mus musculus [2]) | Activity (Mus musculus [3]) | Activity (Mus musculus [4]) | Activity (Mus musculus [5]) | Activity (Mus musculus [6]) | Activity (Mus musculus [7]) | Activity (Mus musculus [8]) | Activity (Mus musculus [9]) | Activity (Mus musculus [10]) | Activity (Mus musculus [11]) | Activity (Mus musculus [12]) | Activity (Mus musculus [13]) | Activity (Mus musculus [14]) | Activity (Mus musculus [15]) | Activity (Mus musculus [16]) | Activity (Mus musculus [17]) | Activity (Mus musculus [18])
O=C(O/N=C(\Cn1ccnc1)c1ccc2ccccc2c1)c1cccc(Cl)c1 | Non-toxic | Active | Non-toxic | Active | inactive | Active | Non-toxic | inactive | inactive | Non-toxic | Non-toxic | inactive | Active | inactive | inactive | inactive | Non-toxic | inactive
O=C(O/N=C(\Cn1ccnc1)c1ccc2ccccc2c1)c1ccc(Cl)cc1 | Non-toxic | inactive | Non-toxic | inactive | inactive | inactive | Non-toxic | inactive | inactive | Non-toxic | Non-toxic | Active | inactive | inactive | Active | inactive | Non-toxic | Active
CCCCC(=O)O/N=C(\Cn1ccnc1)c1ccc2ccccc2c1.Cl | Non-toxic | Active | Non-toxic | inactive | inactive | Active | Non-toxic | Active | inactive | Non-toxic | Non-toxic | inactive | inactive | inactive | inactive | inactive | Non-toxic | inactive
Cc1ccccc1C(=O)O/N=C(\Cn1ccnc1)c1ccc2ccccc2c1 | Non-toxic | Active | Non-toxic | Active | inactive | inactive | Non-toxic | inactive | inactive | Non-toxic | Non-toxic | inactive | inactive | inactive | inactive | inactive | Non-toxic | inactive
CCCC(CCC)C(=O)[O-].[Na+] [VALPROATE SODIUM] | Non-toxic | Active | Non-toxic | inactive | inactive | inactive | Non-toxic | inactive | inactive | Non-toxic | Non-toxic | inactive | inactive | Active | inactive | inactive | Non-toxic | inactive
O=C1NC(=O)C(c2ccccc2)(c2ccccc2)N1 [PHENYTOIN] | Toxic | Active | Non-toxic | Active | inactive | Active | Non-toxic | Active | Active | Toxic | Toxic | inactive | Active | inactive | inactive | inactive | Non-toxic | inactive
Cl.O=C(/C=C/c1ccccc1)O/N=C(\Cn1ccnc1)c1ccc2ccccc2c1 | Non-toxic | Active | Non-toxic | inactive | inactive | Active | Non-toxic | Active | inactive | Non-toxic | Non-toxic | inactive | inactive | inactive | inactive | inactive | Non-toxic | inactive
Cl.O=C(ON=C(Cn1ccnc1)c1ccc2ccccc2c1)C1CCCCC1 (mixture of isomers) | Non-toxic | Active | Non-toxic | inactive | inactive | Active | Non-toxic | inactive | inactive | Non-toxic | Non-toxic | inactive | inactive | Active | inactive | Active | Non-toxic | inactive
COc1ccccc1C(=O)O/N=C(\Cn1ccnc1)c1ccc2ccccc2c1 | Non-toxic | Active | Non-toxic | Active | inactive | Active | Non-toxic | inactive | Active | Non-toxic | Non-toxic | inactive | Active | Active | inactive | Active | Non-toxic | inactive
O=C(O/N=C(\Cn1ccnc1)c1ccc2ccccc2c1)c1cccc(Br)c1 | Non-toxic | Active | Non-toxic | inactive | inactive | Active | Non-toxic | inactive | inactive | Non-toxic | Non-toxic | inactive | inactive | inactive | inactive | inactive | Non-toxic | inactive
C/C=C(\C)C(=O)O/N=C(\Cn1ccnc1)c1ccc2ccccc2c1.Cl | Non-toxic | inactive | Non-toxic | inactive | inactive | inactive | Non-toxic | inactive | inactive | Non-toxic | Non-toxic | inactive | inactive | inactive | inactive | inactive | Non-toxic | Active
CCCC(=O)O/N=C(\Cn1ccnc1)c1ccc2ccccc2c1.Cl | Non-toxic | Active | Non-toxic | Active | inactive | Active | Non-toxic | Active | inactive | Non-toxic | Toxic | inactive | inactive | inactive | inactive | inactive | Non-toxic | Active
